# Active and inactive are the calls of the source. No rule for the calls is given here.
# Molecular target: Muscarinic acetylcholine receptor M3 (Homo sapiens) (UniProt P20309)
# Experiment: ACh response enhancement at M3 – CHO cells, human M3, selectivity assay for M5 PAM project (AID 651922)
# Procedure, shortened: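 System: human M3-expressing CHO-K1 cells / Measure: % of maximal acetylcholine response / Reagent: acetylcholine at submaximal EC20 concentration / Detection: Fluo-4 fluorescence calcium mobilization measurement / Incubation: compound pre-incubation 1.5 min, acetylcholine stimulation 50 s, read at 25 °C / Medium: HEPES- and probenecid-supplemented HBSS, pH 7.4 / Doses: final DMSO 0.3% in assay wells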
# Sequence of Muscarinic acetylcholine receptor M3 (Homo sapiens) (P20309 whole entry, looked up): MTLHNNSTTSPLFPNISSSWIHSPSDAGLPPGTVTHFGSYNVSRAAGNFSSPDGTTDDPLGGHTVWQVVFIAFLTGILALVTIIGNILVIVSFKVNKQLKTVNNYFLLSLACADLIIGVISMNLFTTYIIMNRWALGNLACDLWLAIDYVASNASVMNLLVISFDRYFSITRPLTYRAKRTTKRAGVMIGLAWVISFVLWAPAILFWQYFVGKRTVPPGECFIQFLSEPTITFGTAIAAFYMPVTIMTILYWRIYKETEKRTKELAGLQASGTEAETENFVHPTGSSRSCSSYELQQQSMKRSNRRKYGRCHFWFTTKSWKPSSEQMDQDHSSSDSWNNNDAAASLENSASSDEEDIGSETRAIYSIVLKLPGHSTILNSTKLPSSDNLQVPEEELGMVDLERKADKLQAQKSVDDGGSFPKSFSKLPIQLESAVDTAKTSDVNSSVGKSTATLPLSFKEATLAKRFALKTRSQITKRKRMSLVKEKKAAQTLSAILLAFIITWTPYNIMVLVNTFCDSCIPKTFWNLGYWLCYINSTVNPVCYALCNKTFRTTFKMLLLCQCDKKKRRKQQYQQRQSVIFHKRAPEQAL
compound,measurement,value
O=C1C(=O)N(CCOc2ccccc2)c2ccc(OC(F)(F)F)cc21,outcome,inactive

# Source: PubChem BioAssay AID651922 (Vanderbilt Specialized Chemistry Center, 2012)
